Laboratory results reported in ChEMBL document CHEMBL1833880, “Biologically active arborinane-type triterpenoids and anthraquinones from Rubia yunnanensis” (J Nat Prod, 2011).
pIC50: −log10 of the molar value. Values after ≈ are worked out from the molar mass of the structure shown. Active and inactive are the calls of the source. The rule behind the calls is not given here.

How the values were obtained:
HeLa [1] = assay: Cytotoxicity against human HeLa cells after 48 hrs by SRB assay; format: functional, cell-based
Outline: (§1)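 Cells plated 24 h, then exposed to serial dilutions up to 20 μg/mL for 48 h at 37 °C in 5% CO2. They were fixed with cold 50% TCA for 1 h at 4 °C, stained with 0.4% SRB in 1% acetic acid for 15 min, and the bound dye was dissolved in 10 mM Tris base. Absorbance was read at 560 nm. IC50 was taken from triplicate tests.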

A549 [2] = assay: Cytotoxicity against human A549 cells at >10 uM after 48 hrs by SRB assay; format: functional, cell-based
SMMC-7721 [3] = assay: Cytotoxicity against human SMMC7721 cells at >10 uM after 48 hrs by SRB assay; format: functional, cell-based
Staphylococcus aureus = assay: Antibacterial activity against Staphylococcus aureus CGMCC1.2465 after 24 hrs by turbidimetric method; format: functional; settings: for MIC50: CGMCC1.2465, 24 h
Outline: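 Inoculum was adjusted by OD620 to McFarland 0.5 and diluted to 1 × 10^6 cfu/mL. It was exposed to serial dilutions up to 25 μg/mL in Mueller-Hinton broth at 37 °C for 24 h, and absorbance was read at 620 nm. MIC50 was taken from triplicate tests. Ampicillin was the reference.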

SMMC-7721 [4] = assay: Cytotoxicity against human SMMC7721 cells after 48 hrs by SRB assay; format: functional, cell-based; settings: SMMC-7721, 48 h
Outline: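 Cells seeded 24 h, then exposed to serial dilutions (top concentration 20 μg/mL) for 48 h at 37 °C, 5% CO2. Fixed with ice-cold 50% TCA at 4 °C for 1 h, stained 15 min with 0.4% SRB in 1% acetic acid, dye solubilized in 10 mM Tris base, absorbance at 560 nm. Triplicate; IC50 reported. Paclitaxel and camptothecin as positive controls.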

Candida albicans = assay: microbe, parasite or virus in culture; format: functional; settings: CGMCC 2.2086, 24 h
HeLa [5] = assay: Cytotoxicity against human HeLa cells at >10 uM after 48 hrs by SRB assay; format: functional, cell-based
A549 [6] = assay: Cytotoxicity against human A549 cells after 48 hrs by SRB assay; format: functional, cell-based; settings: A549, 48 h; outline: as §1

Row | SMILES | pIC50 (HeLa [1]) | Activity (A549 [2]) | Activity (SMMC-7721 [3]) | further results
1 | CC(=O)O[C@@H]1C[C@@H](C(C)C)[C@]2(CO)CC[C@@]3(C)[C@H]4C(=CC[C@]3(C)[C@@H]12)[C@@]1(C)C=CC(=O)C(C)(C)[C@@H]1C[C@@H]4O | 5.10 | inactive | inactive | 
2 | CC(=O)OC[C@@]12CC[C@@]3(C)[C@H]4C(=CC[C@]3(C)[C@H]1[C@H](O)C[C@H]2C(C)C)[C@@]1(C)CC[C@H](O[C@@H]2O[C@H](CO[C@@H]3O[C@H](CO)[C@@H](O)[C@H](O)[C@H]3O)[C@@H](O)[C@H](O)[C@H]2O)C(C)(C)[C@@H]1C[C@@H]4O | 5.66 | inactive | inactive | 
3 | CC(=O)OC[C@H]1O[C@@H](Oc2cc3c(c(O)c2C)C(=O)c2ccc(O)cc2C3=O)[C@H](O[C@@H]2O[C@@H](C)[C@H](O)[C@@H](O)[C@H]2O)[C@@H](O)[C@@H]1O | 5.38 | inactive | inactive | 
4 | O=C1c2ccccc2C(=O)c2cc(CO)c(O)cc21 | 5.52 | inactive | inactive | 
5 | Cc1c(O)cc2c(c1O)C(=O)c1ccc(O)cc1C2=O |  |  |  | MIC50 (Staphylococcus aureus): 21.5 µM (≈ 5.81 µg/mL)
6 | COC1=CC(=O)c2ccccc2C1=O [2-Methoxy-1,4-naphthoquinone] |  | inactive |  | pIC50 (SMMC-7721 [4]): 5.37; Activity (Staphylococcus aureus): inactive; MIC50 (Candida albicans): 16 µM (≈ 3.01 µg/mL); Activity (HeLa [5]): inactive
7 | CC1(C)S[C@@H]2[C@H](NC(=O)[C@H](N)c3ccccc3)C(=O)N2[C@H]1C(=O)O [AMPICILLIN] |  |  |  | MIC50 (Staphylococcus aureus): 0.1 µM (≈ 0.0349 µg/mL)
8 | CC[C@@]1(O)C(=O)OCc2c1cc1n(c2=O)Cc2cc3ccccc3nc2-1 [CAMPTOTHECIN] |  |  |  | pIC50 (SMMC-7721 [4]): 8.52
9 | Clc1ccc(COC(Cn2ccnc2)c2ccc(Cl)cc2Cl)c(Cl)c1 (stereo not drawn) [MICONAZOLE NITRATE] |  |  |  | MIC50 (Candida albicans): 0.9 µM
10 | CC(=O)O[C@H]1C(=O)[C@@]2(C)[C@H]([C@H](OC(=O)c3ccccc3)[C@]3(O)C[C@H](OC(=O)[C@H](O)[C@@H](NC(=O)c4ccccc4)c4ccccc4)C(C)=C1C3(C)C)[C@]1(OC(C)=O)CO[C@@H]1C[C@@H]2O [PACLITAXEL] | 6.22 |  |  | 
11 | CC(=O)O[C@@H]1C[C@@H](C(C)C)[C@]2(CO)CC[C@@]3(C)[C@H]4C(=CC[C@]3(C)[C@@H]12)[C@@]1(C)CC[C@H](O)C(C)(C)[C@@H]1C[C@@H]4O [RUBIARBONOL G] | 5.66 |  | inactive | pIC50 (A549 [6]): 5.15; MIC50 (Staphylococcus aureus): > 25 µM; MIC50 (Candida albicans): 10.8 µM (≈ 5.58 µg/mL)
12 | CC(C)[C@@H]1C[C@@H](O)[C@H]2[C@@]1(C)CC[C@@]1(C)C3=CC[C@H]4C(C)(C)[C@@H](O)CC[C@]4(C)C3=CC[C@]21C [RUBIYUNNANOL A] |  |  | inactive | pIC50 (A549 [6]): 5.01; pIC50 (HeLa [5]): < 5.00
13 | CC(C)[C@@H]1CC=C2[C@@]1(C)CC[C@@]1(C)[C@H]3C(=CC[C@]21C)[C@@]1(C)CC[C@H](O)C(C)(C)[C@@H]1C[C@@H]3O [RUBIYUNNANOL B] | 5.28 |  | inactive | pIC50 (A549 [6]): 5.09
